# Measured values published in ChEMBL document CHEMBL5344414, “Maleimide constrained BAD BH3 domain peptides as BCL-xL Inhibitors: A versatile approach to rapidly identify sites compatible with peptide constraining” (Bioorg Med Chem Lett, 2023).
# Calls of active or inactive are those of the source. The calls are words filed in the database; no cut-off is given here. Where a SMILES comes first, the peptide text is derived from it.
# What was measured:
# [1] = target: Induced myeloid leukemia cell differentiation protein Mcl-1/BH3-interacting domain death agonist (Homo sapiens) (UniProt Q07820+P55957); experiment: Inhibition of BID/MCL-1 interaction (unknown origin) by fluorescence anisotropy competition assay; assay type: protein assay
# Chain of Induced myeloid leukemia cell differentiation protein Mcl-1/BH3-interacting domain death agonist (Homo sapiens) (P55957 whole entry, looked up, the tested form may be a part): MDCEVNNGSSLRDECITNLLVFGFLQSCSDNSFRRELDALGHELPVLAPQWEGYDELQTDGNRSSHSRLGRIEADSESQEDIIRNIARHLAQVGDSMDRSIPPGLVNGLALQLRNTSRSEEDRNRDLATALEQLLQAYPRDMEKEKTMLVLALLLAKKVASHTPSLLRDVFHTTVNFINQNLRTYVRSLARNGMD
# Chain of Induced myeloid leukemia cell differentiation protein Mcl-1/BH3-interacting domain death agonist (Homo sapiens) (Q07820 whole entry, looked up, the tested form may be a part): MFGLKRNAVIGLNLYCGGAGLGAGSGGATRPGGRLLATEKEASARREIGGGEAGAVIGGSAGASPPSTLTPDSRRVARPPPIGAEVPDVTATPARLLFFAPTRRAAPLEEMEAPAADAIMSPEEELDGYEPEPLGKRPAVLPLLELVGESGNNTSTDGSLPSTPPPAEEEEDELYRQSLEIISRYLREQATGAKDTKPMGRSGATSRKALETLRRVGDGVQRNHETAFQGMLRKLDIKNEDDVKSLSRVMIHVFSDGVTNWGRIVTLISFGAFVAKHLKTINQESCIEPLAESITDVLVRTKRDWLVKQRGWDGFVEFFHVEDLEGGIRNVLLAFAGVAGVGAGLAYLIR
# BCL2L1/BAD = BCL2L1/BAD (Homo sapiens, UniProt Q07817); experiment: Inhibition of BAD/His-SUMO tagged BCL-XL (1 to 209 residues; missing 27 to 82 residues) (unknown origin) overexpressed in Escherichia coli BL21 protein-protein interaction by fluorescence anisotropy competition assay
# Chain of BCL2L1/BAD (Q92934 whole entry, the tested form may be a part): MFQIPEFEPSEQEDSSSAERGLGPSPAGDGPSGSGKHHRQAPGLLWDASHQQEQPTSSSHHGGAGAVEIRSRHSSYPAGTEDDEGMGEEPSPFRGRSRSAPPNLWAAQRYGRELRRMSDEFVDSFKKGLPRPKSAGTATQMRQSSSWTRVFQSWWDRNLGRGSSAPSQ
# Chain of BCL2L1/BAD (Q07817 whole entry, the tested form may be a part): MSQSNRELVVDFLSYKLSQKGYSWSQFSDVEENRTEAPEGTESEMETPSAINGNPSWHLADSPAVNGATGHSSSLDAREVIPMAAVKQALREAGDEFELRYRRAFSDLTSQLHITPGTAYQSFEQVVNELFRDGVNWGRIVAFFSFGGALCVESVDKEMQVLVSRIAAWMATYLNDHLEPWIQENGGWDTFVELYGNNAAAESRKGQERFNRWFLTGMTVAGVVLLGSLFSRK
# How it was run: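 Final conditions: 200 nM BCL-xL, 50 nM tracer, 20 mM Tris, 150 mM NaCl, pH 7.6, 20 °C, with peptide titrated. Tracer Kd for BCL-xL was determined beforehand by direct titration (6 nM-125 μM protein).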
SMILES,IC50 (BCL2L1/BAD) [µM],inhibition [1]
CSCC[C@H](NC(=O)[C@H](CCCNC(=N)N)NC(=O)[C@H](CCCNC(=N)N)NC(=O)[C@H](CC(C)C)NC(=O)[C@H](CCC(=O)O)NC(=O)[C@H](CCCNC(=N)N)NC(=O)CNC(=O)[C@H](Cc1ccc(O)cc1)NC(=O)[C@H](CCCNC(=N)N)NC(C)=O)C(=O)N[C@@H](CO)C(=O)N[C@@H](CC(=O)O)C(=O)N[C@@H](CCC(=O)O)C(=O)N[C@@H](Cc1ccccc1)C(=O)N[C@H](C(=O)N[C@@H](CC(=O)O)C(=O)N[C@@H](CO)C(=O)N[C@@H](Cc1ccccc1)C(=O)N[C@@H](CCCCN)C(=O)N[C@@H](CCCCN)C(N)=O)C(C)C (Ac-RYGRELRRMSDEFVDSFKK-NH2),3.6,inactive
CSCC[C@H](NC(=O)[C@H](CCCNC(=N)N)NC(=O)[C@H](CCCNC(=N)N)NC(=O)[C@H](CC(C)C)NC(=O)[C@H](CCC(=O)O)NC(=O)[C@H](CCCNC(=N)N)NC(=O)CNC(=O)[C@H](Cc1ccc(O)cc1)NC(=O)[C@H](CCCNC(=N)N)NC(=O)[C@H](CCC(N)=O)NC(=O)[C@H](C)NC(=O)[C@H](C)NC(=O)[C@H](Cc1c[nH]c2ccccc12)NC(=O)[C@H](CC(C)C)NC(=O)[C@H](CC(N)=O)NC(C)=O)C(=O)N[C@@H](CO)C(=O)N[C@@H](CC(=O)O)C(=O)N[C@@H](CCC(=O)O)C(=O)N[C@@H](Cc1ccccc1)C(=O)N[C@H](C(=O)N[C@@H](CC(=O)O)C(=O)N[C@@H](CO)C(=O)N[C@@H](Cc1ccccc1)C(=O)N[C@@H](CCCCN)C(=O)N[C@@H](CCCCN)C(N)=O)C(C)C,0.2,inactive
CSCC[C@H](NC(=O)[C@H](CCCNC(=N)N)NC(=O)[C@H](CCCNC(=N)N)NC(=O)[C@H](CC(C)C)NC(=O)[C@H](CCC(=O)O)NC(=O)[C@H](CCCNC(=N)N)NC(=O)CNC(=O)[C@H](Cc1ccc(O)cc1)NC(=O)[C@H](CCCNC(=N)N)NC(C)=O)C(=O)N[C@@H](CO)C(=O)N[C@@H](CC(=O)O)C(=O)N[C@H]1CS2=S(C[C@@H](C(=O)N[C@@H](Cc3ccccc3)C(=O)N[C@@H](CCCCN)C(=O)N[C@@H](CCCCN)C(N)=O)NC(=O)[C@H](CC(=O)O)NC(=O)[C@H](C(C)C)NC(=O)[C@H](Cc3ccccc3)NC1=O)C(=O)NC2=O (stereo partly specified),> 50,
CSCC[C@H](NC(=O)[C@H](CCCNC(=N)N)NC(=O)[C@H](CCCNC(=N)N)NC(=O)[C@H](CC(C)C)NC(=O)[C@H](CCC(=O)O)NC(=O)[C@H](CCCNC(=N)N)NC(=O)CNC(=O)[C@H](Cc1ccc(O)cc1)NC(=O)[C@H](CCCNC(=N)N)NC(C)=O)C(=O)N[C@H]1CS2=S(C[C@@H](C(=O)N[C@@H](CC(=O)O)C(=O)N[C@@H](CO)C(=O)N[C@@H](Cc3ccccc3)C(=O)N[C@@H](CCCCN)C(=O)N[C@@H](CCCCN)C(N)=O)NC(=O)[C@H](Cc3ccccc3)NC(=O)[C@H](CCC(=O)O)NC(=O)[C@H](CC(=O)O)NC1=O)C(=O)NC2=O (stereo partly specified),> 50,

# Further lines, with some results ahead:
IC50 (BCL2L1/BAD) [µM],SMILES,inhibition [1]
2.4,CSCC[C@@H]1NC(=O)[C@@H](NC(=O)[C@H](CCCNC(=N)N)NC(=O)[C@H](CC(C)C)NC(=O)[C@H](CCC(=O)O)NC(=O)[C@H](CCCNC(=N)N)NC(=O)CNC(=O)[C@H](Cc2ccc(O)cc2)NC(=O)[C@H](CCCNC(=N)N)NC(C)=O)CS2=S(C[C@@H](C(=O)N[C@@H](Cc3ccccc3)C(=O)N[C@H](C(=O)N[C@@H](CC(=O)O)C(=O)N[C@@H](CO)C(=O)N[C@@H](Cc3ccccc3)C(=O)N[C@@H](CCCCN)C(=O)N[C@@H](CCCCN)C(N)=O)C(C)C)NC(=O)[C@H](CC(=O)O)NC(=O)[C@H](CO)NC1=O)C(=O)NC2=O (stereo partly specified),inactive
6.9,CSCC[C@H](NC(=O)[C@H](CS)NC(=O)[C@H](CCCNC(=N)N)NC(=O)[C@H](CC(C)C)NC(=O)[C@H](CCC(=O)O)NC(=O)[C@H](CCCNC(=N)N)NC(=O)CNC(=O)[C@H](Cc1ccc(O)cc1)NC(=O)[C@H](CCCNC(=N)N)NC(C)=O)C(=O)N[C@@H](CO)C(=O)N[C@@H](CC(=O)O)C(=O)N[C@@H](CS)C(=O)N[C@@H](Cc1ccccc1)C(=O)N[C@H](C(=O)N[C@@H](CC(=O)O)C(=O)N[C@@H](CO)C(=O)N[C@@H](Cc1ccccc1)C(=O)N[C@@H](CCCCN)C(=O)N[C@@H](CCCCN)C(N)=O)C(C)C (Ac-RYGRELRCMSDCFVDSFKK-NH2),inactive
> 50,CSCC[C@@H]1NC(=O)[C@H](CCCNC(=N)N)NC(=O)[C@@H](NC(=O)[C@H](CC(C)C)NC(=O)[C@H](CCC(=O)O)NC(=O)[C@H](CCCNC(=N)N)NC(=O)CNC(=O)[C@H](Cc2ccc(O)cc2)NC(=O)[C@H](CCCNC(=N)N)NC(C)=O)CS2=S(C[C@@H](C(=O)N[C@@H](CCC(=O)O)C(=O)N[C@@H](Cc3ccccc3)C(=O)N[C@H](C(=O)N[C@@H](CC(=O)O)C(=O)N[C@@H](CO)C(=O)N[C@@H](Cc3ccccc3)C(=O)N[C@@H](CCCCN)C(=O)N[C@@H](CCCCN)C(N)=O)C(C)C)NC(=O)[C@H](CO)NC1=O)C(=O)NC2=O (stereo partly specified),
